# Measurements from paper PMC7178755 (Toxicology and applied pharmacology, 2019).
# Several values for one entry are separate records, joined by “and”; a condition that tells them apart may be missing. Equal values may be shown once.
# How the values were obtained:
# [1] = rat uterotrophic assay; administered orally; ref Conley et al., 2016; cited from earlier work
# [2] = Gavage toxicokinetics, summary statements over rats and mice; type: in vivo; conditions: rat, mouse, plasma, po
# Procedure, shortened: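 Single gavage doses in corn oil were given to male and female rats (9–10 wk; 34, 110, 340 mg/kg) and B6C3F1/N mice (10–11 wk; 34 mg/kg), with a 34 mg/kg IV tail-vein reference. Plasma was sampled from 5 min to 48 h. Free and total (enzyme-deconjugated) test compound was quantitated. F = dose-adjusted oral/IV free AUC0−∞; half-life taken as K10 half-life from compartmental fits.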
# [3] = system: hepatocytes from humans and rodents; conditions: ref Waidyanatha et al., 2015, cited from earlier work
# [4] = Plasma toxicokinetics after single intravenous administration in rats; type: in vivo, Harlan Sprague Dawley rats; conditions: for AUC(0-inf) / Cmax / Vd: Hsd:Sprague Dawley SD, rat, iv, 34 mg/kg
# [5] = Plasma toxicokinetics after single gavage administration in mice; type: in vivo, B6C3F1/N mice; conditions: for half-life / AUC(0-inf) / Cmax / Tmax / bioavailability: 34 mg/kg; for bioavailability: AUC/Dose (oral) ÷ AUC/Dose (IV) x 100
# [6] = free BPAF; rats; single gavage 20 and 100 mg/kg; ref Li et al. (2013); cited from earlier work
# [7] = Plasma toxicokinetics after single gavage administration in rats; type: in vivo, Harlan Sprague Dawley rats; conditions: for bioavailability / Tmax / AUC(0-inf) / Cmax / half-life: rat, po; for bioavailability / Tmax / AUC(0-inf) / Cmax / half-life / Cl1_F / Cl2_F / K12 / K21 / V1_F / V2_F: plasma; for half-life / Cl1_F / Cl2_F / K12 / K21 / V1_F / V2_F: mean (SE)
# [8] = rat, sex and strain not specified; ref Halocarbon, 2008; cited from earlier work
# [9] = free BPAF, female rats, 34 mg/kg IV, mean (SE)
# [10] = free BPAF, male rats, 34 mg/kg IV, mean (SE)
# [11] = female, B6C3F1/N, mouse, plasma, po
# [12] = free BPAF, female B6C3F1/N mice, 34 mg/kg gavage
# [13] = free BPAF, female mice, 34 mg/kg gavage, plasma, mean (SE)
# [14] = free BPAF, male mice, 34 mg/kg gavage, plasma, mean (SE)
# [15] = male, B6C3F1/N, mouse, plasma, po
# [16] = female, Harlan Sprague Dawley (Hsd:Sprague Dawley SD), 34 mg/kg
# [17] = female, Hsd:Sprague Dawley SD, 34 mg/kg
# [18] = female, Hsd:Sprague Dawley SD, 110 mg/kg
# [19] = female, Hsd:Sprague Dawley SD, 340 mg/kg
# [20] = free BPAF, female HSD rats, 34 mg/kg gavage
# [21] = free BPAF, female rats, 34 mg/kg gavage
# [22] = free BPAF, female rats, 110 mg/kg gavage
# [23] = free BPAF, female rats, 340 mg/kg gavage
# [24] = free BPAF, male rats, 34 mg/kg gavage
# [25] = free BPAF, male rats, 110 mg/kg gavage
# [26] = free BPAF, male rats, 340 mg/kg gavage
# [27] = male, Hsd:Sprague Dawley SD, 34 mg/kg
# [28] = male, Hsd:Sprague Dawley SD, 110 mg/kg
# [29] = male, Hsd:Sprague Dawley SD, 340 mg/kg
smiles,measurement,setting,value
"Oc1ccc(C(c2ccc(O)cc2)(C(F)(F)F)C(F)(F)F)cc1 [BPAF, Bisphenol AF]",ED50,[1],209.1 mg/kg/day
same,half-life,"[2]; Hsd:Sprague Dawley SD (rats), B6C3F1/N (mice)",≤ 4.22 h
same,half-life,"[2]; female, Harlan Sprague Dawley (rats) and B6C3F1/N (mice), 34 mg/kg",~9 h
same,clearance compared with BPA,"[3]; hepatocytes from humans and rodents, in vitro",cleared more slowly than BPA
same,clearance rank order between species,[3]; hepatocytes in vitro,rat > mouse > human
same,AUC(0-inf),[4]; female,45300 ng·h/mL
same,Cmax,[4]; female,71500 ng/mL
same,Vd,[4]; female,0.697 L/kg
same,Cl1,[4]; [9],0.751 (0.118) L/h/kg
same,K12,[4]; [9],0.0656 (0.0398) 1/h
same,K21,[4]; [9],0.141 (0.0339) 1/h
same,V1,[4]; [9],0.476 (0.115) L/kg
same,V2,[4]; [9],0.222 (0.0922) L/kg
same,Cl1,[4]; [10],0.753 (0.102) L/h/kg
same,Cl2,[4]; [10],0.0225 (0.00797) L/h /kg
same,K12,[4]; [10],0.0503 (0.0151) 1/h
same,K21,[4]; [10],0.0892 (0.0147) 1/h
same,V1,[4]; [10],0.448 (0.0811) L/kg
same,V2,[4]; [10],0.253 (0.0785) L/kg
same,AUC(0-inf),[4]; male,45200 ng·h/mL
same,Cmax,[4]; male,75900 ng/mL
same,Vd,[4]; male,0.7 L/kg
same,half-life,"[5]; both, B6C3F1/N, mouse, plasma, po, elimination half-life, free BPAF, male and female mice, 34 mg/kg gavage",≤ 4.22 h
same,AUC(0-inf),[5]; [11],495 ng·h/mL and 1.47 µM·h
same,Cmax,[5]; [11],105 ng/mL and 313 nM
same,Tmax,[5]; [11],0.342 h
same,half-life,"[5]; female, B6C3F1/N, mouse, plasma, po, Alpha Half-life, free BPAF, female mice, 34 mg/kg gavage, mean (SE)",0.209 h
same,half-life,"[5]; female, B6C3F1/N, mouse, plasma, po, Beta Half-life, free BPAF, female mice, 34 mg/kg gavage, mean (SE)",9.02 h
same,bioavailability,"[5]; female, B6C3F1/N, mouse, plasma, po, Bioavailability, free BPAF, Female Mice, 34 mg/kg gavage",3%
same,half-life,"[5]; female, B6C3F1/N, mouse, plasma, po, K10 Half-Life, free BPAF, female mice, 34 mg/kg gavage, mean (SE)",1.33 h
same,bioavailability,"[5]; free BPAF, Female Mice, 34 mg/kg gavage",3.13%
same,bioavailability,"[5]; free BPAF, Male Mice, 34 mg/kg gavage",5.64%
same,Dose-normalized AUC0−∞,[5]; [12],14.6 (nmol.h/mL)/(mmol/kg)
same,Dose-normalized Cmax,[5]; [12],3.099 (nmol/mL)/(mmol/kg)
same,Cl1_F,[5]; [13],68.7 (22.5) L/h/kg
same,Cl2_F,[5]; [13],313 (17400) L/h /kg
same,K12,[5]; [13],2.38 (899) 1/h
same,K21,[5]; [13],0.487 (0.497) 1/h
same,V1_F,[5]; [13],131 (42200) L/kg
same,V2_F,[5]; [13],642 (35300) L/kg
same,Cl1_F,[5]; [14],80.0 (22.5) L/h/kg
same,Cl2_F,[5]; [14],13.2 (226) L/h /kg
same,K12,[5]; [14],0.0271 (0.476) 1/h
same,K21,[5]; [14],0.369 (5.1) 1/h
same,V1_F,[5]; [14],487 (238) L/kg
same,AUC(0-inf),[5]; [15],425 ng·h/mL
same,Cmax,[5]; [15],64.1 ng/mL
same,Tmax,[5]; [15],0.455 h
same,half-life,"[5]; male, B6C3F1/N, mouse, plasma, po, Alpha Half-life, free BPAF, male mice, 34 mg/kg gavage, mean (SE)",1.67 h
same,half-life,"[5]; male, B6C3F1/N, mouse, plasma, po, Beta Half-life, free BPAF, male mice, 34 mg/kg gavage, mean (SE)",4.73 h
same,bioavailability,"[5]; male, B6C3F1/N, mouse, plasma, po, Bioavailability, free BPAF, Male Mice, 34 mg/kg gavage",~6%
same,half-life,"[5]; male, B6C3F1/N, mouse, plasma, po, K10 Half-Life, free BPAF, male mice, 34 mg/kg gavage, mean (SE)",4.22 h
same,Tmax (maximum plasma BPAF concentration observed at),[6],1 h
same,bioavailability,"[7]; both, Hsd:Sprague Dawley SD",~1%
same,Tmax,"[7]; both, Hsd:Sprague Dawley SD, 34 mg/kg",0.767 to 0.812 h
same,AUC(0-inf),[7]; [16],1.37 µM·h
same,Cmax,[7]; [16],142 nM
same,bioavailability,[7]; [16],1.02%
same,bioavailability,"[7]; female, Harlan Sprague Dawley (Hsd:Sprague Dawley SD), 340 mg/kg",1.06%
same,Tmax,"[7]; female, Hsd:Sprague Dawley SD",0.767 to 1.34 h
same,AUC(0-inf),[7]; [17],461 ng·h/mL
same,Cmax,[7]; [17],47.4 ng/mL
same,Tmax,[7]; [17],0.767 h
same,half-life,"[7]; female, Hsd:Sprague Dawley SD, 34 mg/kg, Alpha Half-life, free BPAF, female rats, 34 mg/kg gavage",0.384 h
same,half-life,"[7]; female, Hsd:Sprague Dawley SD, 34 mg/kg, Beta Half-life, free BPAF, female rats, 34 mg/kg gavage",8.68 h
same,half-life,"[7]; female, Hsd:Sprague Dawley SD, 34 mg/kg, K10 Half-Life, free BPAF, female rats, 34 mg/kg gavage",3.35 h
same,AUC(0-inf),[7]; [18],1470 ng·h/mL
same,Cmax,[7]; [18],245 ng/mL
same,Tmax,[7]; [18],0.658 h
same,AUC(0-inf),[7]; [19],4810 ng·h/mL
same,Cmax,[7]; [19],555 ng/mL
same,Tmax,[7]; [19],1.34 h
same,Dose-normalized AUC0−∞,[7]; [20],13.6 (nmol.h/mL)/(mmol/kg)
same,Dose-normalized Cmax,[7]; [20],1.406 (nmol/mL)/(mmol/kg)
same,Cl1_F,[7]; [21],73.8 (13.3) L/h/kg
same,Cl2_F,[7]; [21],350 (4650) L/h /kg
same,K12,[7]; [21],0.981 (31.1) 1/h
same,K21,[7]; [21],0.698 (1.29) 1/h
same,V1_F,[7]; [21],357 (6600) L/kg
same,V2_F,[7]; [21],502 (5820) L/kg
same,Cl1_F,[7]; [22],74.7 (13.4) L/h/kg
same,Cl2_F,[7]; [22],194 (503) L/h /kg
same,K12,[7]; [22],1.07 (19.3) 1/h
same,K21,[7]; [22],0.215 (0.115) 1/h
same,V1_F,[7]; [22],181 (2810) L/kg
same,V2_F,[7]; [22],899 (2050) L/kg
same,Cl1_F,[7]; [23],70.7 (94.0) L/h/kg
same,Cl2_F,[7]; [23],101 (180) L/h /kg
same,K12,[7]; [23],0.433 (15.4) 1/h
same,K21,[7]; [23],0.0391 (0.0929) 1/h
same,V2_F,[7]; [23],2580 (6150) L/kg
same,Cl1_F,[7]; [24],85.2 (20.0) L/h/kg
same,Cl2_F,[7]; [24],193 (24800) L/h /kg
same,K12,[7]; [24],0.849 (604) 1/h
same,K21,[7]; [24],0.257 (0.137) 1/h
same,V1_F,[7]; [24],227 (132000) L/kg
same,V2_F,[7]; [24],752 (966600) L/kg
same,Cl1_F,[7]; [25],89.1 (52.4) L/h/kg
same,Cl2_F,[7]; [25],122 (2520) L/h /kg
same,K12,[7]; [25],0.402 (62.7) 1/h
same,K21,[7]; [25],0.0972 (0.207) 1/h
same,V1_F,[7]; [25],304 (41100) L/kg
same,V2_F,[7]; [25],1260 (23900) L/kg
same,Cl1_F,[7]; [26],70.3 (20.8) L/h/kg
same,Cl2_F,[7]; [26],36.9 (1910) L/h /kg
same,K12,[7]; [26],0.156 (49.5) 1/h
same,K21,[7]; [26],0.0814 (0.223) 1/h
same,V1_F,[7]; [26],237 (62900) L/kg
same,V2_F,[7]; [26],454 (24400) L/kg
same,bioavailability,"[7]; male, Harlan Sprague Dawley (Hsd:Sprague Dawley SD), 34 mg/kg",0.88%
same,bioavailability,"[7]; male, Harlan Sprague Dawley (Hsd:Sprague Dawley SD), 110 mg/kg",0.84%
same,bioavailability,"[7]; male, Harlan Sprague Dawley (Hsd:Sprague Dawley SD), 340 mg/kg",1.07%
same,Tmax,"[7]; male, Hsd:Sprague Dawley SD",0.812 to 2.3 h
same,AUC(0-inf),[7]; [27],399 ng·h/mL
same,Cmax,[7]; [27],60.7 ng/mL
same,Tmax,[7]; [27],0.812 h
same,half-life,"[7]; male, Hsd:Sprague Dawley SD, 34 mg/kg, Alpha Half-life, free BPAF, male rats, 34 mg/kg gavage",0.491 h
same,half-life,"[7]; male, Hsd:Sprague Dawley SD, 34 mg/kg, Beta Half-life, free BPAF, male rats, 34 mg/kg gavage",10.2 h
same,half-life,"[7]; male, Hsd:Sprague Dawley SD, 34 mg/kg, K10 Half-Life, free BPAF, male rats, 34 mg/kg gavage",1.85 h
same,AUC(0-inf),[7]; [28],1230 ng·h/mL
same,Cmax,[7]; [28],142 ng/mL
same,Tmax,[7]; [28],1.43 h
same,AUC(0-inf),[7]; [29],4830 ng·h/mL
same,Cmax,[7]; [29],552 ng/mL
same,Tmax,[7]; [29],2.2 h
same,oral LD50,[8],3400 mg/kg
